Assay results from ChEMBL document CHEMBL4706565, “Anti-glioma effects of 2-aminothiophene-3-carboxamide derivatives, ANO1 channel blockers” (Eur J Med Chem, 2020).
Calls of active or inactive are those of the source. No cut-off for these calls is given here.

How the values were obtained:
U-251 [1] = test: Antiproliferative activity against human U251 cells overexpressing ANO1 assessed as reduction in cell viability measured after 72 hrs by Celltiter-glo assay; format: functional
Outline: (§1)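 5.0×10^3 cells/well seeded, overnight, then compounds added as 1:4 serial dilutions in DMSO; viability read after 72 h with CellTiter-Glo luminescence. GI50 from fitted dose-response curves; triplicate wells, SD from three independent experiments. DMEM for U251 and U138, MEM for U87MG, both with 10% FBS and pen/strep, 37 °C, 5% CO2.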

U-87 MG [2] = test: Antiproliferative activity against human U87MG cells overexpressing ANO1 assessed as reduction in cell viability at 100 uM measured after 72 hrs by Celltiter-glo assay; format: functional, U-87MG ATCC; outline: as §1
Anoctamin-1 [3] = target: T1, Anoctamin-1 (Homo sapiens, UniProt Q5XXA6); test: Inhibition of human ANO1 channel expressed in HEK293 cells incubated for 10 mins by FLIPR assay; format: cell-based
T1 sequence (Q5XXA6 whole entry): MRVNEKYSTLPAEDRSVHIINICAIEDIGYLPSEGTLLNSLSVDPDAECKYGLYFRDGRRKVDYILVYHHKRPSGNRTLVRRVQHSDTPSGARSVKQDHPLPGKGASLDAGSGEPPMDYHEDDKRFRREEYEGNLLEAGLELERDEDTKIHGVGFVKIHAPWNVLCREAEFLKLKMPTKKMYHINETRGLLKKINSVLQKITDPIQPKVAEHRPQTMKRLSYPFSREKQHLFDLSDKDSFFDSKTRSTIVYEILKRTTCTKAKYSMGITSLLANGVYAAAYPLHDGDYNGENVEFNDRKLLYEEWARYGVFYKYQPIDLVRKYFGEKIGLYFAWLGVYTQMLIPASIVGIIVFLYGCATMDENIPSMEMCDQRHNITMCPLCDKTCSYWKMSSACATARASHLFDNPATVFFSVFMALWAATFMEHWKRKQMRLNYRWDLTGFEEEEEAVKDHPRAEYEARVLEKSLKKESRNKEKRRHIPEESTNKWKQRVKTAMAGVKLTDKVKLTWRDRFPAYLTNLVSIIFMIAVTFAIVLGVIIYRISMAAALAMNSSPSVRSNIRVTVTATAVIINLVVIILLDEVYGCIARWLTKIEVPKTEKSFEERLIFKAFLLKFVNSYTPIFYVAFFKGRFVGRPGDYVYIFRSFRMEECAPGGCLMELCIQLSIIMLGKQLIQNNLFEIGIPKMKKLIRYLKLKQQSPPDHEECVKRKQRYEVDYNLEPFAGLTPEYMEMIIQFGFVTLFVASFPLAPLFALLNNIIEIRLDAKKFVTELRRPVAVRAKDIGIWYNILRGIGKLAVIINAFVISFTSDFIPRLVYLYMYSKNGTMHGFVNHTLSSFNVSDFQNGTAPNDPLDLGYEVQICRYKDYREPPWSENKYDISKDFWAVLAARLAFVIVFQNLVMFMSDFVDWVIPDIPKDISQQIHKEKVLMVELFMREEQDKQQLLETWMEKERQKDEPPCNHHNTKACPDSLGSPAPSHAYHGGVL
Outline: (§2)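 HEK293 cells expressing human ANO1, 50,000 cells/well, plated overnight. Loaded with FLIPR Red membrane-potential dye in HEPES-buffered saline (pH 7.4) for 40-60 min at room temperature. Compound added for 10 min at room temperature, final DMSO 0.5%.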

[4] = Antiproliferative activity against mouse primary astrocytes assessed as reduction in cell viability at 100 uM measured after 72 hrs by Celltiter-Glo luminescent assay; format: cell-based, Astrocyte
Outline: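 Primary astrocytes isolated from adult mouse brain by a previously reported method. 5.0×10^3 cells/well, compound as 1:4 serial DMSO dilutions, CellTiter-Glo viability at 72 h.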

U138-MG [5] = test: Antiproliferative activity against human U138 cells overexpressing ANO1 assessed as reduction in cell viability at 100 uM measured after 72 hrs by Celltiter-glo assay; format: functional; outline: as §1
Anoctamin-1 [6] = target: T2, Anoctamin-1 (Mus musculus, UniProt Q8BHY3); test: Inhibition of GFP-fused mouse ANO1 channel expressed in HEK293A cells assessed as inhibition of ATP-induced channel current amplitude at membrane potential of +80 mV by patch clamp electrophysiology assay; format: cell-based, HEK293-A
T2 sequence (Q8BHY3 whole entry): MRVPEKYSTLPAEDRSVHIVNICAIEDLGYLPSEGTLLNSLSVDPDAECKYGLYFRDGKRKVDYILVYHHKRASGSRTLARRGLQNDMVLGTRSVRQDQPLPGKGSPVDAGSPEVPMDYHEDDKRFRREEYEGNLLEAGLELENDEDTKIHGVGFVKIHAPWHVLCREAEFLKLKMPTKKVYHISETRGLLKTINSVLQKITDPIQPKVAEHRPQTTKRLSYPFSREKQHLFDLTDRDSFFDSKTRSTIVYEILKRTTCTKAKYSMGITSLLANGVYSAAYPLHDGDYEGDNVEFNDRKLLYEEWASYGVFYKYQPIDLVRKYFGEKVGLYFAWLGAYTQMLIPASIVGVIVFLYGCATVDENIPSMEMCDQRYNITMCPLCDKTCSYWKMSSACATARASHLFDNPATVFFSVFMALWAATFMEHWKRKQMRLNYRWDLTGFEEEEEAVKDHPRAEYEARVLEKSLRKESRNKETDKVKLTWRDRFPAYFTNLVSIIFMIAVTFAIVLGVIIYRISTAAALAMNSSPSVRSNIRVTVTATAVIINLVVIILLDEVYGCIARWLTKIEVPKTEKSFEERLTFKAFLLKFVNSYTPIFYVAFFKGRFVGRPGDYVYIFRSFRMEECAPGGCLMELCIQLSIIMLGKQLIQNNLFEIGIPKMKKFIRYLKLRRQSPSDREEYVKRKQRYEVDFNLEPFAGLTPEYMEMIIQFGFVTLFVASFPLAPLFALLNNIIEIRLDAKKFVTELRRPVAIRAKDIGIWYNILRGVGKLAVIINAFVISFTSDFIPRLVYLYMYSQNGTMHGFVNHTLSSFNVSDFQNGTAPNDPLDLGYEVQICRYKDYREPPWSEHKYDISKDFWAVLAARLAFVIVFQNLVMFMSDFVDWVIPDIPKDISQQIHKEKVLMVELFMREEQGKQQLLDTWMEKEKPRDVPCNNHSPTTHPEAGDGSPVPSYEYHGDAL
Outline: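 Whole-cell recording at room temperature in HEK293A cells transfected with GFP-mANO1, GFP-mANO2 or GFP-mTTYH1. 1 s ramps from +80 to -80 mV, holding potential -10 mV. For ANO1/ANO2: pipette CsCl 146 mM with Ca-EGTA-NMDG, pH 7.3; bath NaCl-based, pH 7.3. For TTYH1: Tris-aspartate pipette (pH 7.2) and Tris-HCl bath (pH 7.4), with […] and BaCl2 added to block K+ channels, and hypotonic (220 mOsm/kg) bath. Washout recordings assessed reversibility.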

[7] = target: T3, Anoctamin-1 (Homo sapiens) (UniProt Q5XXA6); test: Inhibition of human ANO1 channel expressed in HEK293 cells at 10 uM incubated for 10 mins by FLIPR assay relative to control; format: cell-based; outline: as §2
T3 sequence (whole entry): T1 sequence (Q5XXA6 whole entry)

U-251 [8] = test: Inhibition of colony formation in human U251 cells at 10 uM incubated for 14 days by crystal violet dye based assay; format: functional; conditions: for inhibition: time 14.0 day
Outline: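 Colonies stained 24 h with crystal violet in methanol/formaldehyde/PBS, washed, extracted with 10% acetic acid and read at A570 nm. Compared against DMSO control.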

U138-MG [9] = test: Antiproliferative activity against human U138 cells overexpressing ANO1 assessed as reduction in cell viability measured after 72 hrs by Celltiter-glo assay; format: functional; outline: as §1
U-251 [10] = test: Inhibition of anchorage-independent colony formation in human U251 cells at 100 uM incubated for 14 days by crystal violet staining based soft agar colony formation assay; format: functional; conditions: for inhibition: time 14.0 day
Outline: (§3)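 Soft agar assay: 2.0×10^3 U251 cells in complete medium with 0.3% agar over a 0.6% bottom agar layer. Treated with compounds at 1-100 μM for 14 days, 37 °C, 5% CO2. Colonies stained with crystal violet for 24 h, whole wells photographed and colonies counted against DMSO control; n = 3.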

U-251 [11] = test: Inhibition of cell invasion in human U251 cells at 10 uM incubated for 48 hrs by Boyden chamber method; format: functional
Outline: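 Boyden chamber invasion: U251 cells serum-starved 24 h, then 2.5×10^5 cells seeded in 8-μm ECMatrix-coated transwells. Treated with compound at 1 or 10 μM for 48 h at 37 °C. Invasion ratio from relative fluorescence.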

U-251 [12] = test: Inhibition of cell migration in human U251 cells at 10 uM incubated for 18 hrs by wound healing assay; format: functional
Outline: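 U251 monolayer, 2.0×10^5 cells/well, plated overnight, then scratched and washed with PBS. Wound area imaged before and after incubation; migration ratio taken from migrated area. One-way ANOVA.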

U-251 [13] = test: Inhibition of anchorage-independent colony formation in human U251 cells at 30 uM incubated for 14 days by crystal violet staining based soft agar colony formation assay; format: functional, cell-based; conditions: time 14.0 day; outline: as §3
U-251 [14] = test: Inhibition of anchorage-independent colony formation in human U251 cells at 10 uM incubated for 14 days by crystal violet staining based soft agar colony formation assay; format: functional, cell-based; conditions: time 14.0 day; outline: as §3
U-87 MG [15] = test: Antiproliferative activity against human U87MG cells overexpressing ANO1 assessed as reduction in cell viability measured after 72 hrs by Celltiter-glo assay; format: functional, U-87MG ATCC; outline: as §1
U-251 [16] = test: Antiproliferative activity against human U251 cells overexpressing ANO1 assessed as reduction in cell viability at 100 uM measured after 72 hrs by Celltiter-glo assay; format: functional; outline: as §1
Anoctamin-1 [17] = target: T1, Anoctamin-1; test: Inhibition of human ANO1 expressed in FRT cells assessed as inhibition of ATP-induced channel current treated 20 mins prior to ATP challenge and measured by pacth-clamp technique; format: cell-based

Structure (SMILES)	GI50 (U-251 [1])	inhibition at 100 µM (U-87 MG [2])	IC50 (Anoctamin-1 [3])	inhibition at 72 h, 100 µM [4]	inhibition at 100 µM (U138-MG [5])	IC50 (Anoctamin-1 [6])	inhibition [7]	inhibition at 10 µM (U-251 [8]; U-251, 336 h, time 14 day)	GI50 (U138-MG [9])	inhibition at 100 µM (U-251 [10]; U-251, 336 h, time 14 day)	inhibition at 10 µM (U-251 [11])	inhibition at 10 µM (U-251 [12])	inhibition (U-251 [13])	inhibition (U-251 [14])	inhibition (U-251 [8])	inhibition (U-251 [10])	GI50 (U-87 MG [15])	inhibition at 100 µM (U-251 [16])	IC50 (Anoctamin-1 [17])
CC(C)(C)C1CCc2c(sc(N)c2C(N)=O)C1 (centres undefined)	83.2 µM	< 50%	2.95 µM	< 50%	< 50%	2.5 µM	80.1%												
CC(C)(C)C1CCc2c(sc(NC(=O)c3ccco3)c2C(=O)O)C1 (centres undefined)	41.9 µM	< 50%		< 50%		1.53 µM		72.7%	89.4 µM	72.7%	28.3%	34.8%	inactive	inactive					
COc1ccccc1/C=N/NC(=O)COc1ccc(Cl)cc1C						0.03 µM													
Cc1ccccc1NC(=O)c1c(NC(=O)C(F)(F)Br)sc2c1CCCCC2	45.3 µM			< 50%		0.05 µM			29.4 µM		11.7%	16.7%		inactive	inactive	inactive	48 µM		
CC(C)(C)C(=O)Nc1sc2c(c1C(N)=O)CCCCC2		< 50%	4.79 µM	< 50%	< 50%	4.07 µM	67.9%											< 50%	
CCc1c(C)nc(SCC(=O)Nc2ncc(-c3ccc(OC)cc3)s2)nc1O	79.3 µM	< 50%	2.6 µM	< 50%	< 50%	2.74 µM	63.9%				19.2%	26.5%		inactive	inactive	inactive			1.1 µM
NC(=O)c1c(NC(=S)NC(=O)c2ccccc2)sc2c1CCC2	24.4 µM		2.83 µM			2.63 µM	70.5%		17.1 µM								26 µM		
CC(C)(C)C1CCc2c(sc(NC(=S)NC(=O)c3ccccc3)c2C(N)=O)C1 (centres undefined)	70.2 µM		3.09 µM	< 50%	< 50%	5.66 µM	70.3%										82.4 µM		
NC(=O)c1c(NC(=S)NC(=O)c2ccccc2Cl)sc2c1CCC2	94.6 µM	< 50%	2.29 µM	< 50%	< 50%	3.12 µM	76.7%												
